The list is not random: actives were taken first. Their share in the collection is about 5.9%.
KDM4C inh: blocks human GASC-1 (KDM4C) demethylase activity; Q9H3R0; GST-KDM4C 2-372, H3K9me3 peptide, LANCE TR-FRET; inhibition, % at 12.5 µM; 96,000 tested, 0.15% active; AID 720574;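 active = mean replicate inhibition above about 25%, with at least 55% of replicates also reaching it, limit read from the data, passing the limit was not always enough; inconclusive = only one of those two conditions met; inactive = neither condition met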
Target sequence (Q9H3R0 2-372 limits assumed): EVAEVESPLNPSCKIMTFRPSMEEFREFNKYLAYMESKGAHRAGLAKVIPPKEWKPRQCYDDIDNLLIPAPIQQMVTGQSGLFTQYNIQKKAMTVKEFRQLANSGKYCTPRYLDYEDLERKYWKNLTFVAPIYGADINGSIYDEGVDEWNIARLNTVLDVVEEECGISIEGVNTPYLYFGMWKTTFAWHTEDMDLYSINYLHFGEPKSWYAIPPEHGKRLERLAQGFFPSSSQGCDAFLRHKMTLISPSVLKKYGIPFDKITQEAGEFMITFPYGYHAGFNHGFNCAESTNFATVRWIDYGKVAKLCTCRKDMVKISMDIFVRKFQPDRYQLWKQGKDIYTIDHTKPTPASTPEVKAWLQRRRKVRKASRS
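System: N-terminal GST-fused human GASC-1 (KDM4C) fragment, residues 2-372 / Amount: 10 nM GST-KDM4C in enzyme reaction / Also added: H3K9me3 peptide with Fe(II)/2OG / Times: 30 min demethylation and 1 h detection at room temperature / Signal: LANCE TR-FRET / Read-out basis: Fall in 671/618 emission ratio as inhibition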
T cruzi growth-1: inhibitors of T. cruzi proliferation. AID 624255. inhibition, % at 8.34 µM. 77,000 tested, 5.9% active. T. cruzi beta-gal in NIH3T3, GalScreen luminescence, 90 h;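 active = mean inhibition above about 93%, with at least 55% of replicates each passing it, limit read from the data, passing the limit was not always enough; inconclusive = only one of those two conditions holds; inactive = neither condition holds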
IDH1 mut inh: IDH1 R132H (human) inhibition | O75874 | IDH1 R132H reductase, diaphorase/resazurin fluorescence, 60 min | inhibition, % at 10 µM | 70,000 tested, 0.18% active | AID 624101; in the data active = inhibition above about 34%; inconclusive = no clear call, values can overlap the other calls; inactive = below about 11%;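 also: 0% = DMSO and 100% = no enzyme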
Pf Dd2 inh: inhibitors of Plasmodium falciparum Dd2 growth. P. falciparum Dd2 growth, SYBR Green, 72 h; stronger effect = lower value. activity change, % at 10 µM. 94,000 tested, 2.3% active. AID 1159554; in the data active = activity change below about -80%; inconclusive = no clear call, values can overlap the other calls
T cruzi growth-2: blocks T. cruzi growth in NIH3T3 host cells; 5,600 tested, 72% active; T. cruzi beta-gal in NIH3T3, GalScreen luminescence, 90 h; AID 651739; shares compounds with T cruzi growth-1; inhibition, % at 8.35 µM;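 active = mean replicate inhibition above about 95% and at least 55% of replicates individually reaching it, limit read from the data; inconclusive = only one of the two criteria is met; inactive = neither criterion is met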
T cruzi growth-3: inhibitors of T. cruzi proliferation; shares compounds with T cruzi growth-1; T. cruzi beta-gal in NIH3T3, GalScreen luminescence, 90 h; 5,600 tested, 21% active; inhibition, % at 2.09 µM; AID 651740;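 active = mean inhibition above about 95%, with at least 55% of replicates also reaching it, limit read from the data; inconclusive = meets just one of the two conditions; inactive = meets neither condition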;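 also: plate controls were neutral control median for no effect and positive control median for full effect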
NIH3T3 tox: kills mouse NIH/3T3 fibroblasts. shares compounds with T cruzi growth-1. NIH/3T3 viability, CellTiter-Glo ATP luminescence, 90 h. cytotoxicity (signal decrease), % at 8.35 µM. 5,600 tested, 14% active. AID 651742;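 active = mean signal decrease across replicates above about 35% based on untreated-well scatter, with enough replicates individually passing, limit read from the data; inconclusive = no rule stated though some were filed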;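 also: 0% = median of neutral control wells and 100% = median of positive control wells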
3T3 cytotox 2: NIH/3T3 (mouse) viability loss; shares compounds with T cruzi growth-1; NIH/3T3 viability, CellTiter-Glo ATP luminescence, 90 h; inhibition, % at 24.9 µM; 5,600 tested, 56% active; AID 651744;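 active = mean loss of cell viability signal at or above a set limit, and enough replicates individually reaching it; inconclusive = meets only the mean limit or only the replicate share; inactive = meets neither condition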;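 also: 0% = median of neutral control wells and 100% = median of positive control wells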
An asterisk follows results filed as active; ? = inconclusive; · = no result shown.

SMILES | KDM4C inh | T cruzi growth-1 | IDH1 mut inh | Pf Dd2 inh | T cruzi growth-2 | T cruzi growth-3 | NIH3T3 tox | 3T3 cytotox 2
Cc1ccccc1S(=O)(=O)N1CCCCN2[C@H](CO)[C@@H](c3ccc(-c4ccccc4)cc3)[C@@H]2C1 | · | 102* | · | 3 | 98* | 80 | 36* | 45*
CCCC#Cc1ccc([C@@H]2[C@@H](CO)N3CCCCN(S(=O)(=O)c4ccccc4C)C[C@H]23)cc1 | 1 | 119* | · | -55 | 105* | ? | 14 | 106*
CN1N=C2c3ccccc3CCCC2C1c1cccs1 (stereo unspecified) | · | · | 1 | · | · | · | · | ·
C[C@H](CO)N1C[C@H](C)[C@H](CN(C)C(=O)Nc2ccccc2)OCc2ccccc2-c2c(n(C)c3ccccc23)C1=O | -1 | 49 | -5 | -14 | · | · | · | ·
O=C(Nc1cccc(F)c1)N1CCCCN2[C@@H](CO)[C@H](c3ccc(-c4ccccc4F)cc3)[C@@H]2C1 | -1 | 110* | · | -30 | 99* | 85 | 82* | 107*
C[C@H]1CN([C@@H](C)CO)C(=O)Cc2cc(N(C)C)ccc2O[C@H]1CN(C)S(=O)(=O)c1ccc(F)cc1 | 2 | · | -1 | 16 | · | · | · | ·
C[C@@H]1CN([C@@H](C)CO)C(=O)Cc2cc(NS(=O)(=O)c3ccc(F)cc3)ccc2O[C@H]1CN(C)C(=O)Nc1ccc(F)cc1 | 0 | -21 | 0 | 4 | · | · | · | ·
COc1ccc(C#Cc2ccc3c(c2)O[C@@H](CN(C)C(=O)NC2CCCCC2)[C@@H](C)CN([C@@H](C)CO)S3(=O)=O)cc1 | -4 | ? | 2 | -77 | ? | 114* | -6 | 11
CC(C)NC(=O)N1CCCCN2[C@H](C1)[C@@H](c1ccc(C#Cc3ccccc3)cc1)[C@@H]2CO | -1 | 76 | · | 4 | · | · | · | ·
C[C@H](CO)N1C[C@H](C)[C@H](CN(C)S(=O)(=O)c2ccc(Cl)cc2)OCCCC[C@H](C)Oc2ccc(NC(=O)C3CCCCC3)cc2C1=O | 1 | 106* | 0 | -68 | 111* | 72 | 18 | 51*
C[C@H](CO)N1C[C@H](C)[C@H](CN(C)Cc2ccncc2)Oc2c(NC(=O)c3ccncc3)cccc2C1=O | 0 | 50 | -1 | 7 | · | · | · | ·
C[C@H](CO)N1C[C@H](C)[C@H](CN(C)Cc2ccc(Oc3ccccc3)cc2)Oc2c(NC(=O)NC3CCCCC3)cccc2C1=O | 0 | ? | · | 6 | 100* | 105* | ? | 52*
OC[C@H]1[C@H](c2ccc(C#CC3(O)CCCC3)cc2)[C@@H]2CN(Cc3cncnc3)CCCCN12 | 2 | 98* | · | -13 | 82 | 40 | 4 | -2
COc1ccc(-c2ccc([C@H]3[C@H]4CN(CC5CCOCC5)CCCCN4[C@H]3CO)cc2)cc1 | 0 | -2 | · | -22 | · | · | · | ·
CCCNC(=O)N1C[C@H]2[C@@H](c3ccccc31)[C@@H](CO)N2C(=O)C1CCOCC1 | 0 | -17 | · | 22 | · | · | · | ·
C[C@@H]1CN([C@H](C)CO)C(=O)CCCn2nncc2CO[C@H]1CN(C)Cc1ccc(C(=O)Nc2ccccc2N)cc1 | -1 | 109* | · | -21 | 101* | 93 | 13 | 31*
Cc1cccc(-c2ccc([C@H]3[C@H](CO)N4CCCCN(C(=O)c5cccnc5)C[C@@H]34)cc2)c1 | -1 | 116* | · | 27 | 102* | 42 | 39* | 32*
